Published values from different studies.
Compare with care: the assays were run in different laboratories.
Target: Serine/threonine-protein kinase Nek7 (NEK7, Homo sapiens, UniProt Q8TDX7)

Compound	effect on	mode	technique	tested at	endpoint	result
COc1ncccc1-c1cnn2ccc(N3CCN(C(=O)OC(C)C)CC3)nc12	binding	–	competition with immobilised ligand	1 µM	remaining binding	100%
Cn1cc(-c2cc(F)cc(N3CCn4c(cc5c4CCCC5)C3=O)c2CO)cc(Nc2ccc(N3CCN(C4COC4)CC3)cn2)c1=O	enzyme activity	inhibitor	–	0.1 µM	inhibition	10%
Nc1ncc(-c2nc(N3CCOCC3)nc(N3CCOCC3)n2)c(C(F)F)n1	binding	–	competition with immobilised ligand	10 µM	remaining binding	70%
Cc1nn(C)cc1-c1nc2c(N3CCN(Cc4ccc(Cl)cc4)CC3)c(Cl)cnc2[nH]1	binding	–	competition with immobilised ligand	1 µM	remaining binding	100%
Cn1cc(-c2cccc(N3CCc4c(sc5c4CC(C)(C)C5)C3=O)c2CO)cc(Nc2ccncn2)c1=O	enzyme activity	inhibitor	–	1 µM	inhibition	1%
N#CC1(c2ccccn2)CCN(Cc2cc(C(=O)O)c(=O)n3ccccc23)CC1	cell-free assay	–	competition with immobilised ligand	1 µM	remaining binding	100%
CC(C)(C)c1cc(C=C(C#N)C#N)cc(Br)c1O	enzyme activity	inhibitor	–	0.5 µM	remaining activity	89.5%
COc1cc(Nc2ncc(F)c(Nc3ccc4c(n3)NC(=O)C(C)(C)O4)n2)cc(OC)c1OC	binding	–	competition with immobilised ligand	10 µM	inhibition	100%
Cn1cncc1[C@](O)(COc1ccc(C#N)cc1-c1ccc(OC(F)(F)F)cc1)c1ccc(C#N)cc1	cell-free assay	–	competition with immobilised ligand	1 µM	remaining binding	46%
O=c1[nH]c2ccccc2n1C1CCN(Cc2ccc(-c3[nH]c4cc5ncnc5cc4nc3-c3ccccc3)cc2)CC1	cell-free assay	–	–	0.5 µM	remaining signal	99.6%
